Bioassay records from PubChem.
Hck Nef HTS: inhibitors of human Hck kinase activated by Nef | Recombinant Hck-YEEI plus Nef, Z-Lyte FRET kinase assay | inhibition, % at 20 µM | actives 0.68% (n = 220,000) | AID 463187;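 active means Hck-Nef kinase inhibition above about 50%, limit read from the data; inactive means inhibition below that limit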;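 further: 0% = DMSO with Hck plus Nef and 100% = Hck alone without Nef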
Runt-CBFb FRET: inhibitors of human RUNX1 Runt domain binding to CBFb | actives 0.46% (n = 220,000) | Cerulean-Runt/Venus-CBFb FRET ratio 530/480, 1 h | inhibition, % at 20 µM | AID 1496;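 active means inhibition over about 50% at 20 µM in the single-dose screen, limit read from the data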;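 further: 0% = DMSO wells and 100% = excess unlabeled CBFb competitor control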
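test system = Cerulean-Runt domain fusion protein, energy donor | probe or stimulus = Venus-CBFb binding partner, 100 nM | incubation = two 1 h room-temperature incubations shielded from light | detection = fluorescence energy transfer, 422 nm excitation, 530/480 nm emission | measure = loss of energy transfer signal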
eIF4E-4G inh: inhibitors of eIF4E and eIF4G interaction in translation initiation; TR-FRET eIF4E-eIF4GI(517-606) binding, 2 h; inhibition, % at 21.7 µM; actives 0.37% (n = 220,000); P63073+Q04637; AID 782;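 active means inhibition above about 30%, limit read from the data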;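 further: 0% = full FRET control wells and 100% = background wells lacking eIF4GI fragment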
Target sequence (P63073 whole entry, looked up, the tested form may be a part): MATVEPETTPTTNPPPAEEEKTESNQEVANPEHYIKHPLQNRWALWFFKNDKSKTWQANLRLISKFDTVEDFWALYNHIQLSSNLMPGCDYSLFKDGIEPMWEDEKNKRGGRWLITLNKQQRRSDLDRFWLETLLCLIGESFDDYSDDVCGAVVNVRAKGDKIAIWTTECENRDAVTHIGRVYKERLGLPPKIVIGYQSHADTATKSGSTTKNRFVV
Target sequence (Q04637 whole entry, looked up, the tested form may be a part): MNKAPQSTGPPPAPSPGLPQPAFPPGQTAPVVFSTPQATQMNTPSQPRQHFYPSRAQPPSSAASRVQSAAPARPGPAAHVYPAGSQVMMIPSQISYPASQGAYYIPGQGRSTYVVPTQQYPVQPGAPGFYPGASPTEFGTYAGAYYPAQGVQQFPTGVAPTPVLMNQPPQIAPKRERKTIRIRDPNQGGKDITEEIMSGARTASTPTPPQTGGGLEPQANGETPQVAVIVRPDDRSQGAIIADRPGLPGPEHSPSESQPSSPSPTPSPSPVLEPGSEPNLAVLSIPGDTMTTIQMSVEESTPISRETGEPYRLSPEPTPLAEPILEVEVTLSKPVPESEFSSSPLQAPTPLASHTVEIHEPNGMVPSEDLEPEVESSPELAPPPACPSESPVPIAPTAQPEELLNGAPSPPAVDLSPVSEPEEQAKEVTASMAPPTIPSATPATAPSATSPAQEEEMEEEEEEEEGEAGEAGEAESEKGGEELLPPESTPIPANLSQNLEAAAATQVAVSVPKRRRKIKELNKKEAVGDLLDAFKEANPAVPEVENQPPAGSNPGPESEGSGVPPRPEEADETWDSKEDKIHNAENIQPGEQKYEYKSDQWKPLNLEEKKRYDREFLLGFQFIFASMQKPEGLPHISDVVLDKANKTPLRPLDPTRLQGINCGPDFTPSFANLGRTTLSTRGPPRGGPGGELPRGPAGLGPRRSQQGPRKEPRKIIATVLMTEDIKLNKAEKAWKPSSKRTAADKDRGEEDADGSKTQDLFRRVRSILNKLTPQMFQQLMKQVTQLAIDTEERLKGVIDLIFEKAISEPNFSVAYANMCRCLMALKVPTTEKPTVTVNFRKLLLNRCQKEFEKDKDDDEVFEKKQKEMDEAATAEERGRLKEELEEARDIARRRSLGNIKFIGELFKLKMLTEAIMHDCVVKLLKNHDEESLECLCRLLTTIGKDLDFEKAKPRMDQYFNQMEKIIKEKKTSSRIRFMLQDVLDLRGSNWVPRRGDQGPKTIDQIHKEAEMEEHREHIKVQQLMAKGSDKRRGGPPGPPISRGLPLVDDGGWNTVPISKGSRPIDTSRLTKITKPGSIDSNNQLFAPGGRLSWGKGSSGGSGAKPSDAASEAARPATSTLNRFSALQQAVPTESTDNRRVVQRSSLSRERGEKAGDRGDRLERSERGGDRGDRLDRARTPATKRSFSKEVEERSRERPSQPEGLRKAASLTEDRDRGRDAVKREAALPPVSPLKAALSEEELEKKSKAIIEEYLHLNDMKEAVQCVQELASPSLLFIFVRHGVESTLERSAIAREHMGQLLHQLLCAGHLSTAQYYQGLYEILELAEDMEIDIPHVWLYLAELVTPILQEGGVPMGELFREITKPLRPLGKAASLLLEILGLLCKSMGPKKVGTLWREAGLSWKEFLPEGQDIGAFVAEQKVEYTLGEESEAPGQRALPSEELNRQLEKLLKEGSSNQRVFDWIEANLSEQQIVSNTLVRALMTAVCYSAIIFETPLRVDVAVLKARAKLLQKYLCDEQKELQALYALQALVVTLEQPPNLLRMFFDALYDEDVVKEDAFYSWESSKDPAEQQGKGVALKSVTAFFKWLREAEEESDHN
PERK inhibitor: blocks human PERK kinase | Q9NZJ5 | CHO PERK-DD fusion, SEAP luminescence translation reporter | inhibition, % at 5.6 µM | actives 0.17% (n = 220,000) | AID 1416;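 active means inhibition above the mean inhibition of all tested compounds plus 3 SD, set separately per screening campaign, cut at about 2.9% in these data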;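 further: PERK kinase domain activated by AP20187 dimerizer at 100 nM; 0% = DMSO with dimerizer and 100% = rapamycin at 8.4 µM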
RanGTP-Imp inh: inhibitors of RanGTP-importin-beta interaction, primary screen, biochemical, FRET, CFP-Ran, YFP-importin-beta, homogeneous. inhibition, % (no concentration beside the values). actives 1.1% (n = 300,000). cell-free CFP-Ran/YFP-importin-beta FRET ratio;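 active means more than half of the replicate wells show a fall in the fluorescence ratio signal beyond about 16%, limit read from the data, passing the limit was not always enough; inconclusive means exactly half of the replicate wells pass the set limit; inactive means fewer than half of replicates pass the limit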;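 further: 0% = DMSO wells and 100% = Ran loaded with GDP instead of GTP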
Runt-SMMHC FRET: blocks binding of human RUNX1 Runt domain to CBFb-SMMHC | Q01196+Q13951 | Cerulean-Runt/Venus-CBFb-SMMHC FRET ratio 530/480, 1 h | inhibition, % at 20 µM | actives 0.74% (n = 220,000) | AID 1434;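 active means mean inhibition across duplicate retests at 20 µM reaching about 50%, limit read from the data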;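 further: 0% = DMSO wells and 100% = wells with excess untagged CBFb-SMMHC; inhibitors lower the FRET ratio by blocking Runt binding to CBFb-SMMHC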
Numbers without * were called inactive; ? = inconclusive; · = not tested or not shown; + = active, no number; ! = a repeat was not active; [ ] = remark or other dose. Shown are actives, neighbours in structure and some others; about 2.2% of the full set was active somewhere.

SMILES	Hck Nef HTS	Runt-CBFb FRET	eIF4E-4G inh	PERK inhibitor	RanGTP-Imp inh	Runt-SMMHC FRET
N#Cc1cc2ccc(N3CCOCC3)cc2cc1C#N	-1	3	·	-1	35*	-10
O=C(COC(=O)c1ccc(Cl)c(S(=O)(=O)N2CCCCCC2)c1)Nc1ccccc1	2	-2	9	0	4	-6
COC(=O)C1=C(C)N(C)C(C)=C(C(=O)OC)C1c1ccsc1	0	-2	-5	0	2	0
COc1ccc2nc3oc(C(=O)NC4CCN(Cc5ccccc5)CC4)cc3cc2c1	3	-2	0	-1	·	-3
CC(C)CC1C(C#N)=C(N)SC(N)=C1C#N	1	6	0	0	41*	8
O=C(Nc1cccc(Cl)c1)c1cccc(Oc2ccc([N+](=O)[O-])cc2Cl)c1	3	2	0	0	-2	2
COC(=O)C1=C(C)NC(=O)C1(Nc1ccc(Cl)cn1)C(F)(F)F (stereo not drawn)	4	0	35*[fluorescence artefact?]	1	-1	-2
Cc1ccc2nc(N3CCC(C(=O)O)CC3)nc(-c3ccccc3)c2c1	9	15	11	1	3	65
Cc1cccc(C(=O)NC(C)C(c2cccs2)N2CCOCC2)c1 (stereo not drawn)	12	1	97*	-2	-1	1
C=CCNC(=S)NNC(=O)c1cccc(Br)c1	1	2	-7	1	1	1
N#C/C(=C\c1c(Oc2ccccc2F)nc2ccccn2c1=O)C(=O)NC1CCS(=O)(=O)C1 (stereo not drawn)	·	·	·	·	128*	·
O=S(=O)(Nc1cccc2ncccc12)c1cccs1	2	-1	6	-1	3	2
CCOc1ncccc1C(=O)OCC(=O)c1cc(OC)ccc1OC	17	0	3	0	-3	-2
COc1ccc(NC(=O)c2cn(CCC#N)nc2-c2cccs2)cc1	3	0	-1	0	1	0
CCOC(=O)c1cc2c(=O)n3ccccc3nc2n(C(C)C)c1=NC(=O)c1ccncc1	11	92*	4	0	85*	170*
COc1cccc(C(=O)Nc2nnc(-c3ccc(F)cc3)o2)c1	28	3	95*	·	0	-1
Cc1oc(-c2ccccc2Cl)nc1CS(=O)CC(=O)NCc1ccc(Cl)cc1 (stereo not drawn)	·	·	·	·	-1	·
CCC(C(=O)OCC(=O)NC(=O)NC(C)(C)C)c1ccccc1 (stereo not drawn)	19	-1	6	0	2	1
Cc1cccc2cc(C#N)c(NCc3ccccc3)nc12	38	21	-5	1	?	47
O=C(N/N=C/C(Cl)=C/c1ccc([N+](=O)[O-])cc1)C(=O)Nc1ccc(C(=O)O)cc1	75*	2	-1	0	6	1
COc1cccc2cc(C(=O)NCC3CCCO3)c(=O)oc12 (stereo not drawn)	5	0	2	1	-3	-2
O=c1[nH]cc(NCCc2ccccc2)c(=O)[nH]1	29	9	-3	0	43*	16
CCS(=O)(=O)Nc1ccc(-c2nc3cccnc3s2)cc1	+	32	3	0	2	74*
O=c1[nH]c(C2CCN(S(=O)(=O)c3ccc(F)cc3)CC2)nc2c1nnn2Cc1ccc2c(c1)OCCO2	·	·	·	·	19*	·
O=C1CC(=O)c2c1cccc2[N+](=O)[O-]	75*	26	29	0	·	-3
SMILES	Hck Nef HTS	Runt-CBFb FRET	eIF4E-4G inh	PERK inhibitor	RanGTP-Imp inh	Runt-SMMHC FRET
Cc1cc(C)c2c(=O)n(CC(=O)NC3CCCC3)sc2n1	-141	2	6	0	-2	53*
Cc1nn(-c2ccccc2)c2c1cc1c(=O)n(C)c(=O)nc-1n2-c1ccccc1F	87*	9	0	0	?	23
COCC(C)NC(=O)Cn1c(SCc2ccccc2)nc2ccccc21 (stereo not drawn)	·	·	·	·	-1	·
COC(=O)C1=CN(Cc2cccs2)C=C(C(=O)OC)C1c1cccc(Cl)c1	59*	37	4	1	7	85*
NC(=O)c1c(NC(=O)CSc2nnc(-c3ccco3)n2-c2ccccc2)sc2c1CCC2	5	15	31*[fluorescence artefact?]	0	-5	20
COCCCN(CCCN)Cc1ccco1	0	2	3	0	?	-2
Cc1cc(NS(=O)(=O)c2ccc(NC(=S)NC(=O)c3ccc(F)cc3)cc2)no1	3	4	1	1	3	-2
CCN(CC)c1ccc2cc(-c3nc4ccccc4n3C)c(=O)oc2c1	9	12	9	0	126*	61*
C/C(=N\NC(=O)COc1ccc(C(C)(C)C)cc1)c1ccc(-n2ccnc2)cc1	0	-5	0	0	-5	1
CCC[C@@H](NS(=O)(=O)c1ccc(C)cc1)C(=O)Oc1ccc2c3c(c(=O)oc2c1)CCC3	24	10	0	1	1	13
N#Cc1cc(NC(=O)c2ccc(F)cc2)c(=O)n2c1[nH]c1ccccc12	23	-3	5	1	26*	-13
O=c1cc(N2CCc3ccccc3C2)[nH]c(=O)n1-c1ccc(Br)cc1	0	2	-14	1	124*	4
COc1ccc(Nc2c3ccccc3nc3ccccc23)cc1	·	·	·	·	67*	·
CCOC(=O)C1CCN(C(=O)Cc2ccc(-c3ccccc3)cc2)CC1	·	·	·	·	3	·
CCN1/C(=C/C=C/c2sc3ccccc3[n+]2CC)Sc2ccccc21	·	·	·	·	26*	·
CNC(=S)Nc1cc(OC)c(NC(=O)c2ccco2)cc1OC	25	2	2	1	2	-2
O=C(O)c1ccc(N/N=C/C=C/c2ccccc2)cc1	26	20	-16	1	85*	21
CC1(C)Cc2c(cnn2-c2ccc(F)cc2)C(NC(=O)CN2CCCC2=O)C1 (stereo not drawn)	·	·	·	·	-3	·
CCc1ccc2nc(NC(=O)c3ccc(N4C(=O)CCC4=O)cc3)sc2c1	22	1	-10	1	6	0
COCCCn1c(C(=O)NCCC2=CCCCC2)cc2c(=O)n3ccccc3nc21	·	·	·	·	2	·
CC(=O)N1CCN(c2ccccc2NC(=O)c2ccc3ccccc3c2)CC1	·	·	·	·	4	·
CCCn1nc(C(=O)Nc2nc3ccccc3[nH]2)c2ccccc2c1=O	-1	-5	2	-1	0	3
COC(=O)C1=CNC=C(C(=O)OC)C1c1ccc(C(=O)OC)cc1	24	28	2	0	6	71*
